Experimental data: ChEMBL document CHEMBL4118021, “Studies of TAK1-centered polypharmacology with novel covalent TAK1 inhibitors” (Bioorg Med Chem, 2017)
The source made the active and inactive calls. No cut-off for these calls is given here.

What was measured:
[1] = molecular target: Serine/threonine-protein kinase TBK1 (Homo sapiens) (UniProt Q9UHD2); experiment: Inhibition of TBK1 in human SKCO1 cells at 1 uM after 4 hrs using biotin labeled DIKPGNIMR probe by mass-spectrometric analysis relative to control; format: cell-based
[2] = molecular target: Dual specificity mitogen-activated protein kinase kinase 2 (Homo sapiens) (UniProt P36507); experiment: Inhibition of full length human MEK2 (1 to 400 residues) expressed in mammalian expression system assessed as enzyme activity at 1 uM by KINOMEScan assay relative to control; set-up: scale not given: the % may be the effect or the level left
Summary of the method: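 In vitro ATP-site competition binding assay (KinomeScan) across a panel of 456 kinases. Compound was tested at 1 and 10 μM. The read-out is the binding inhibition score relative to control.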

[3] = molecular target: Thymidylate kinase (Homo sapiens) (UniProt P23919); experiment: Binding affinity to DTYMK in human NCI-H23 cells at 1 uM by mass spectrometry based pull down assay; format: cell-based
Sequence of Thymidylate kinase (Homo sapiens) (P23919 whole entry): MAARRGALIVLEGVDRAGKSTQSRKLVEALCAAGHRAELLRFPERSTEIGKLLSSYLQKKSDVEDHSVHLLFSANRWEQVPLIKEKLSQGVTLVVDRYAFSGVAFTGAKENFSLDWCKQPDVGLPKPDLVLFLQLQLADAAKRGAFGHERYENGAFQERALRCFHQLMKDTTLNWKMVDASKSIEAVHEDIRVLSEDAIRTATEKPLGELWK

[4] = molecular target: RuvB-like 1 (Homo sapiens) (UniProt Q9Y265); experiment: Binding affinity to RUVBL1 in human NCI-H358 cells at 1 uM by mass spectrometry based pull down assay; format: cell-based
[5] = molecular target: T-complex protein 1 subunit epsilon (Homo sapiens) (UniProt P48643); experiment: Binding affinity to CCT5 in human NCI-H23 cells at 1 uM by mass spectrometry based pull down assay; format: cell-based
[6] = molecular target: Signal transducer and activator of transcription 1-alpha/beta (Homo sapiens) (UniProt P42224); experiment: Binding affinity to STAT1 in human NCI-H23 cells at 1 uM by mass spectrometry based pull down assay; format: cell-based
Sequence of Signal transducer and activator of transcription 1-alpha/beta (Homo sapiens) (P42224 whole entry): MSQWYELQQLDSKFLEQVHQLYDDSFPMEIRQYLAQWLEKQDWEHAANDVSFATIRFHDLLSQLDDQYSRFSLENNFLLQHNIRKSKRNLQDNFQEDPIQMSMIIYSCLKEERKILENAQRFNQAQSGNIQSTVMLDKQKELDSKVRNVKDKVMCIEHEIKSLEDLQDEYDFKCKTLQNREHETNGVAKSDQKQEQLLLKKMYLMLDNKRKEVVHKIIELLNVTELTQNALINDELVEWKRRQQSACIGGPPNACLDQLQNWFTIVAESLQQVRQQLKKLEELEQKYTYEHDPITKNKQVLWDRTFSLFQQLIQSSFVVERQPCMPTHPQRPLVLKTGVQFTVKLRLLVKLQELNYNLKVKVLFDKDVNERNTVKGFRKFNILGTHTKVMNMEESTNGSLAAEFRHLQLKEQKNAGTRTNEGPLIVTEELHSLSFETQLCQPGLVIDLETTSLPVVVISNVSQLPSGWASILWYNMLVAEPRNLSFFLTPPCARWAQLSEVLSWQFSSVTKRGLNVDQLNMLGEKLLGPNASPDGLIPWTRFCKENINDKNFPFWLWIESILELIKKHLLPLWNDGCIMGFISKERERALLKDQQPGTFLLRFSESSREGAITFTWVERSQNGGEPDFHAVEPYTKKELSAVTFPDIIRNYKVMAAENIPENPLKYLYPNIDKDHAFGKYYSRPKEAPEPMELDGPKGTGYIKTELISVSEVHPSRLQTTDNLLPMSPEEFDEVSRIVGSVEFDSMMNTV

[7] = molecular target: Monofunctional C1-tetrahydrofolate synthase, mitochondrial (Homo sapiens) (UniProt Q6UB35); experiment: Binding affinity to MTHFD1L in human NCI-H23 cells at 1 uM by mass spectrometry based pull down assay; format: cell-based
Sequence of Monofunctional C1-tetrahydrofolate synthase, mitochondrial (Homo sapiens) (Q6UB35 whole entry): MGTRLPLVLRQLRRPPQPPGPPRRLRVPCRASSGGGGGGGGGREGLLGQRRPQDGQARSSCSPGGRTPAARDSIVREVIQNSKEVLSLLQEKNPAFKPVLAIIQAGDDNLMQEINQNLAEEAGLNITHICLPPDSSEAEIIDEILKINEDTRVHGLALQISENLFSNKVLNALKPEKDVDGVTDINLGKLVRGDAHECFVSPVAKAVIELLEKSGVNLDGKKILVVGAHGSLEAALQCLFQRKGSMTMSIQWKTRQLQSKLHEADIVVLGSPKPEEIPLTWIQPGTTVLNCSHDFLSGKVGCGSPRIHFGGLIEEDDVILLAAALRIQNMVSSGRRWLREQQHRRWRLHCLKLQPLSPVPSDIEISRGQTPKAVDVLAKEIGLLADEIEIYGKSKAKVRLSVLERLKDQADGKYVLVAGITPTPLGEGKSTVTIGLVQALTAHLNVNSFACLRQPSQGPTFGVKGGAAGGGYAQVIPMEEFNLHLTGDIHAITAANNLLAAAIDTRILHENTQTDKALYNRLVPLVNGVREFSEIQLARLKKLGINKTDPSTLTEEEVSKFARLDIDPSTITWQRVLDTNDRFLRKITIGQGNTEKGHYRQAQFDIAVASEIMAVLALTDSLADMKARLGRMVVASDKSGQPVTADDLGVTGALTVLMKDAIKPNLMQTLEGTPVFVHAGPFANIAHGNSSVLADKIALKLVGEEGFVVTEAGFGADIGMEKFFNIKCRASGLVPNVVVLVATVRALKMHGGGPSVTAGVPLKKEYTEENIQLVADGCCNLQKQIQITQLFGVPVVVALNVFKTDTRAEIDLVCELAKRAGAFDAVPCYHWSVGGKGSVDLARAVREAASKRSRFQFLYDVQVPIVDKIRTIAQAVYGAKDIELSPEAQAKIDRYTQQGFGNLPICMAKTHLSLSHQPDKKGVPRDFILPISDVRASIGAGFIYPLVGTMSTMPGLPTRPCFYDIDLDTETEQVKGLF

[8] = molecular target: Acylamino-acid-releasing enzyme (Homo sapiens) (UniProt P13798); experiment: Binding affinity to APEH in human NCI-H23 cells at 1 uM by mass spectrometry based pull down assay; format: cell-based
[9] = molecular target: Glycogen synthase kinase-3 beta (Homo sapiens) (UniProt P49841); experiment: Binding affinity to GSK3B in human NCI-H358 cells at 1 uM by mass spectrometry based pull down assay; format: cell-based
Sequence of Glycogen synthase kinase-3 beta (Homo sapiens) (P49841 whole entry, looked up): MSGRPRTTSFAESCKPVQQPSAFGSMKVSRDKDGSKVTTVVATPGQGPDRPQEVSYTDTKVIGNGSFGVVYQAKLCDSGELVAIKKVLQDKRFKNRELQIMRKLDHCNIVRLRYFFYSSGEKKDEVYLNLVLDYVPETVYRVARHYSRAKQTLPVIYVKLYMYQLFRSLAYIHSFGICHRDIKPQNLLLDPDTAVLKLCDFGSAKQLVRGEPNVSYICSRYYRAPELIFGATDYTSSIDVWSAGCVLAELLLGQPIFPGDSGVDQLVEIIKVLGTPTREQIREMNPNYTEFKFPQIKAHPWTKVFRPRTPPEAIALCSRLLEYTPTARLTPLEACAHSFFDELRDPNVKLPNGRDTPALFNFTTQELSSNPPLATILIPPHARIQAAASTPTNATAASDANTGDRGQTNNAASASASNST

[10] = molecular target: UV radiation resistance-associated gene protein (Homo sapiens) (UniProt Q9P2Y5); experiment: Binding affinity to UVRAG in human NCI-H358 cells at 1 uM by mass spectrometry based pull down assay; format: cell-based
[11] = molecular target: T1, Serine/threonine-protein kinase Nek9 (Homo sapiens) (UniProt Q8TD19); experiment: Binding affinity to NEK9 in human NCI-H23 cells at 1 uM by mass spectrometry based pull down assay; format: cell-based
T1 sequence (whole entry): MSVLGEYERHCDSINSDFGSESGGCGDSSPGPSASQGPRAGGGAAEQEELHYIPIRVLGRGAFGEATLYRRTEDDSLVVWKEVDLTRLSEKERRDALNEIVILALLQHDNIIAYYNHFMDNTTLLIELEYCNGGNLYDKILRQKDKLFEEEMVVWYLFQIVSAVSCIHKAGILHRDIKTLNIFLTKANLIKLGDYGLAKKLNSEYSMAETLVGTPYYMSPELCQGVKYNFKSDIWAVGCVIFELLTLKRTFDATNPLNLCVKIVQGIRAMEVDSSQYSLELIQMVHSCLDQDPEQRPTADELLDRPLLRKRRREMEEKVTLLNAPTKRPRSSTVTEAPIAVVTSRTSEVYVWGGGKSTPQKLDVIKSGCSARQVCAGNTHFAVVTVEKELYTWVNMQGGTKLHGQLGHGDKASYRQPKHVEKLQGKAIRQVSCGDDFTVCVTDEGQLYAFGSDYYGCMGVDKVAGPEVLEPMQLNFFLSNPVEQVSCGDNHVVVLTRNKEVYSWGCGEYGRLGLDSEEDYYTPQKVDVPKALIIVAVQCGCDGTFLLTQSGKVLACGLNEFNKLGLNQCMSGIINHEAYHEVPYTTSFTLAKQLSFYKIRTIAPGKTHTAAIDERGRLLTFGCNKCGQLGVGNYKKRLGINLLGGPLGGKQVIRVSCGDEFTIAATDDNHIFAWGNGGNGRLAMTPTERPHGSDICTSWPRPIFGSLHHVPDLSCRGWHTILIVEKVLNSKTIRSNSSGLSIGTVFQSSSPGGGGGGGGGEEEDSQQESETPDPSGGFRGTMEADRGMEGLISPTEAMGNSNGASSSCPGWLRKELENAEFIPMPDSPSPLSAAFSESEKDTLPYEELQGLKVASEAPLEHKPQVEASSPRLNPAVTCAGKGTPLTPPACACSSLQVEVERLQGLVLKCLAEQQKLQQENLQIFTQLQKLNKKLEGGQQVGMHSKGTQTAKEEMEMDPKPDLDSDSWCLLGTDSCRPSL

[12] = molecular target: 5'-AMP-activated protein kinase catalytic subunit alpha-1 (Homo sapiens) (UniProt Q13131); experiment: Binding affinity to PRKAA1 in human NCI-H358 cells at 1 uM by mass spectrometry based pull down assay; format: cell-based
[13] = molecular target: F-actin-capping protein subunit beta (Homo sapiens) (UniProt P47756); experiment: Binding affinity to CAPZB in human NCI-H358 cells at 1 uM by mass spectrometry based pull down assay; format: cell-based
Sequence of F-actin-capping protein subunit beta (Homo sapiens) (P47756 whole entry): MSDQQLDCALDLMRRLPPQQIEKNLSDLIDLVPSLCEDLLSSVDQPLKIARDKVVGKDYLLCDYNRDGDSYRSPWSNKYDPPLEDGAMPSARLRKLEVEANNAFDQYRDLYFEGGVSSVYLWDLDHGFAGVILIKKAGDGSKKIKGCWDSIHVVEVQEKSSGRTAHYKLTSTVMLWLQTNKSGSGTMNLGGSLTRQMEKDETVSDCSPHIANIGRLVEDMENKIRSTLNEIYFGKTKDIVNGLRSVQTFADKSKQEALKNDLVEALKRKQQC

[14] = molecular target: Ribonucleoside-diphosphate reductase large subunit (Homo sapiens) (UniProt P23921); experiment: Binding affinity to RRM1 in human NCI-H23 cells at 1 uM by mass spectrometry based pull down assay; format: cell-based
[15] = molecular target: Glycogen synthase kinase-3 alpha (Homo sapiens) (UniProt P49840); experiment: Binding affinity to GSK3A in human NCI-H23 cells at 1 uM by mass spectrometry based pull down assay; format: cell-based
Sequence of Glycogen synthase kinase-3 alpha (Homo sapiens) (P49840 2-483 limits assumed): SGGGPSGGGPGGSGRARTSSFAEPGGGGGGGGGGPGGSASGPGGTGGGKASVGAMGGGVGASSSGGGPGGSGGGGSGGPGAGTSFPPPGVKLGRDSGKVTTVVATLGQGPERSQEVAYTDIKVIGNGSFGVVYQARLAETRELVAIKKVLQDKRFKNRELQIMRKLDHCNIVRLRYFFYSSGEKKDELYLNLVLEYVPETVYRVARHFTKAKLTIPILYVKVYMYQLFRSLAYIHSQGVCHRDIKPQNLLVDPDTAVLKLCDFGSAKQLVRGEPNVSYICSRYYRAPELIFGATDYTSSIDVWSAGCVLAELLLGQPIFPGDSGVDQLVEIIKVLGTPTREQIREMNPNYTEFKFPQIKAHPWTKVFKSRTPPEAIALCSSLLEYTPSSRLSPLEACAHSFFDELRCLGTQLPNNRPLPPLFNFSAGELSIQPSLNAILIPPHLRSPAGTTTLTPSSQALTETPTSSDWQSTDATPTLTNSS

[16] = molecular target: Calponin-2 (Homo sapiens) (UniProt Q99439); experiment: Binding affinity to CNN2 in human NCI-H23 cells at 1 uM by mass spectrometry based pull down assay; format: cell-based
[17] = molecular target: Ras GTPase-activating-like protein IQGAP1 (Homo sapiens) (UniProt P46940); experiment: Binding affinity to IQGAP1 in human NCI-H23 cells at 1 uM by mass spectrometry based pull down assay; format: cell-based
[18] = molecular target: 14-3-3 protein sigma (Homo sapiens) (UniProt P31947); experiment: Binding affinity to SFN in human NCI-H23 cells at 1 uM by mass spectrometry based pull down assay; format: cell-based
[19] = molecular target: Translation initiation factor eIF2B subunit gamma (Homo sapiens) (UniProt Q9NR50); experiment: Binding affinity to EIF2B3 in human NCI-H358 cells at 1 uM by mass spectrometry based pull down assay; format: cell-based
[20] = molecular target: DnaJ homolog subfamily A member 2 (Homo sapiens) (UniProt O60884); experiment: Binding affinity to DNAJA2 in human NCI-H23 cells at 1 uM by mass spectrometry based pull down assay; format: cell-based
Sequence of DnaJ homolog subfamily A member 2 (Homo sapiens) (O60884 whole entry): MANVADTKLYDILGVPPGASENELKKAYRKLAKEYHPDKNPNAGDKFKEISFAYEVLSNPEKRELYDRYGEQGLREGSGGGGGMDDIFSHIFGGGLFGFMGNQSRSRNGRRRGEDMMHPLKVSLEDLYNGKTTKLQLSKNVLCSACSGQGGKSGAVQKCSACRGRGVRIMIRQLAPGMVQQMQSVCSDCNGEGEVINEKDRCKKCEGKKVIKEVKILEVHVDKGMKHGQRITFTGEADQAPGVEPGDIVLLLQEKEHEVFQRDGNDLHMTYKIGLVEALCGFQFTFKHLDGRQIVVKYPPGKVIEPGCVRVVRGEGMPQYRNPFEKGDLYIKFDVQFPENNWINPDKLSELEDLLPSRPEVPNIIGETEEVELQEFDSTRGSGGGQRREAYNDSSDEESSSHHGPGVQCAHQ

[21] = molecular target: Apoptosis regulator BAX (Homo sapiens) (UniProt Q07812); experiment: Binding affinity to BAX in human NCI-H23 cells at 1 uM by mass spectrometry based pull down assay; format: cell-based
Sequence of Apoptosis regulator BAX (Homo sapiens) (Q07812 whole entry): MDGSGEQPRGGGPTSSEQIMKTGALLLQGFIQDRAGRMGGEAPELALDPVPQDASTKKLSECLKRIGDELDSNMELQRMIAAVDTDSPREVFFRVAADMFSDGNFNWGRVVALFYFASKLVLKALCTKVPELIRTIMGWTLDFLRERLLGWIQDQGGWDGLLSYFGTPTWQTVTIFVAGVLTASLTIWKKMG

[22] = molecular target: Glyoxylate reductase/hydroxypyruvate reductase (Homo sapiens) (UniProt Q9UBQ7); experiment: Binding affinity to GRHPR in human NCI-H23 cells at 1 uM by mass spectrometry based pull down assay; format: cell-based
Sequence of Glyoxylate reductase/hydroxypyruvate reductase (Homo sapiens) (Q9UBQ7 whole entry): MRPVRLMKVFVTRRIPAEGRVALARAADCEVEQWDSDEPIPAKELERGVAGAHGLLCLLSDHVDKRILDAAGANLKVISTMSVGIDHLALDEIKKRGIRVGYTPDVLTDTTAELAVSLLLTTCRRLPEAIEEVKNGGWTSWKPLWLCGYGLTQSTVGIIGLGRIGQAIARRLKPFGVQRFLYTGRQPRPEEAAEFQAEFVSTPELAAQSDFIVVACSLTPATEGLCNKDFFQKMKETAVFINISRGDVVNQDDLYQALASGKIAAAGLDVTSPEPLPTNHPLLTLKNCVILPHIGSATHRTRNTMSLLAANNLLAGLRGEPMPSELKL

[23] = molecular target: Coatomer subunit beta (Homo sapiens) (UniProt P53618); experiment: Binding affinity to COPB1 in human NCI-H358 cells at 1 uM by mass spectrometry based pull down assay; format: cell-based
Sequence of Coatomer subunit beta (Homo sapiens) (P53618 whole entry): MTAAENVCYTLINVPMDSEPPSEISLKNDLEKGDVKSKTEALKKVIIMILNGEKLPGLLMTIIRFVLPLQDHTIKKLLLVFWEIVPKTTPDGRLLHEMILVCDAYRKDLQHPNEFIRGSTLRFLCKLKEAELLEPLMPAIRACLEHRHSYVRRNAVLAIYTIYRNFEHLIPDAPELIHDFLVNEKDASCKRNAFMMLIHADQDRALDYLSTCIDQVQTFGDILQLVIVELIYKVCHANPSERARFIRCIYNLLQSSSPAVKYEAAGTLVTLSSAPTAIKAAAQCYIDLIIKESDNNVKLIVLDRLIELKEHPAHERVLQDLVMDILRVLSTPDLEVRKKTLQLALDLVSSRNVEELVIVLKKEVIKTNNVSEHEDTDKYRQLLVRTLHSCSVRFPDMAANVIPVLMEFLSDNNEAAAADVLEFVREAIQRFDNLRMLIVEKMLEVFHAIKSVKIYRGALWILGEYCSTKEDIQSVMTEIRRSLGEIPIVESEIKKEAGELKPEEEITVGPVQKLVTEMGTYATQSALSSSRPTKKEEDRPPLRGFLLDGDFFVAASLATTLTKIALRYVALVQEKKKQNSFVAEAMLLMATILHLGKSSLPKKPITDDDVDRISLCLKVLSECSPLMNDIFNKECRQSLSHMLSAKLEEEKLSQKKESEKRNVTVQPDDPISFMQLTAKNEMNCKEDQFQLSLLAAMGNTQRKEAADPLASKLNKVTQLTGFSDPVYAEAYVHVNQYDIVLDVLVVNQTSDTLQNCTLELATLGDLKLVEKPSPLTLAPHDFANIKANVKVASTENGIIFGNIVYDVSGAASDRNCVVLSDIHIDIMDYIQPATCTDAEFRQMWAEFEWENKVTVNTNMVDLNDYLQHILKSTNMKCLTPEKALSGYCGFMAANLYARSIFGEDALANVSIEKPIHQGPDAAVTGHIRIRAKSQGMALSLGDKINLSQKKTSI

In the case of C=CC(=O)Nc1ccccc1Nc1nc(Nc2ccc(N3CCN(C)CC3)cc2)ncc1Cl, the inhibition [1] is reported as 59.3%.

For COc1cc(O)c2c(c1)/C=C/C[C@H](O)[C@H](O)C(=O)/C=C\C[C@H](C)OC2=O, the Activity [2] was 0.75%.

In the case of C=CC(=O)Nc1ccccc1Nc1nc(Nc2ccc(N3CCN(CCOCCOCCOCCNC(=O)CCCC[C@@H]4SC[C@@H]5NC(=O)N[C@@H]54)CC3)cc2)ncc1Cl, the Activity [3] is reported as “Active”, the Activity [4] is reported as “Active” and the Activity [5] is reported as “Active”. For the same compound, the Activity [6] was “Active”, the Activity [7] was “Active” and the Activity [8] was “Active”. For the same compound, the Activity [9] was “Active”, the Activity [10] was “Active” and the Activity [11] was “Active”. For the same compound, the Activity [12] was “Active”, the Activity [13] was “Active” and the Activity [14] was “Active”. The Activity [15] was “Active”, the Activity [16] was “Active” and the Activity [17] was “Active”. For the same compound, the Activity [18] was “Active”, the Activity [19] was “Active” and the Activity [20] was “Active”. For the same compound, the Activity [21] was “Active”, the Activity [22] was “Active” and the Activity [23] was “Active”.
